Published values gathered from unrelated publications.
Compare with care: the assays were run in different laboratories.
PFF0160c: Dihydroorotate dehydrogenase (quinone), mitochondrial (PFF0160c, Plasmodium falciparum, UniProt Q08210)
PDE5A: cGMP-specific 3',5'-cyclic phosphodiesterase (PDE5A, Homo sapiens, UniProt O76074)
PPO3: PPO3 (Agaricus bisporus, UniProt C7FF04)
ARAF: Serine/threonine-protein kinase A-Raf (ARAF, Homo sapiens, UniProt P10398)
AURKB: Aurora kinase B (AURKB, Homo sapiens, UniProt Q96GD4)
KDM1A: Lysine-specific histone demethylase 1A (KDM1A, Homo sapiens, UniProt O60341)
HDAC2: Histone deacetylase 2 (HDAC2, Homo sapiens, UniProt Q92769)
MEP1A: Meprin A subunit alpha (MEP1A, Homo sapiens, UniProt Q16819)

target | read-out | action | method | setting | IC50 [µM] | Compound
PFF0160c | enzyme activity | inhibitor |  |  | > 10 | Cc1cc(Nc2cccc(Cl)c2)n2nc(CN(C)C)nc2n1
PDE5A | enzyme activity | inhibitor | FP |  | 1.25 | O=C1[C@@H]2Cc3c([nH]c4ccccc34)[C@@H](c3cccnc3)N2C(=O)N1c1ccc(Cl)cc1
Serine/threonine-protein kinase Nek3 (NEK3, Homo sapiens, UniProt P51956) | enzyme activity | inhibitor | radiometric |  | 0.185 | CN(C)C/C=C/C(=O)Nc1cccc(C(=O)Nc2ccc(Nc3nccc(-c4cccnc4)n3)cc2)c1
PFF0160c | enzyme activity | inhibitor |  |  | > 10 | Cc1cc(Nc2cccc(Cl)c2)n2[nH]c(=O)nc2n1
3',5'-cyclic-AMP phosphodiesterase 4A (PDE4A, Homo sapiens, UniProt P27815) | enzyme activity | inhibitor |  |  | 0.251 | COc1ccc(C2=NN(C3CCCCCC3)C(=O)[C@@H]3CC=CC[C@H]23)cc1-c1ccc(C(N)=O)cc1 (relative stereo)
Eukaryotic initiation factor 4A-I (EIF4A1, Homo sapiens, UniProt P60842) | ATPase activity | inhibitor | absorbance |  | 27.5 | CCCCc1ccc(-c2ccc(-c3cc(C(=O)O)c4cccc([N+](=O)[O-])c4n3)o2)cc1
PFF0160c | enzyme activity | inhibitor |  |  | > 10 | Cc1cc(Nc2cccc(Cl)c2)n2nc(CC(C)C)nc2n1
PPO3 | enzyme activity | inhibitor |  |  | 1.8 | Cc1ccc(C(C)C)cc1NC(=O)COC(=O)c1ccc(O)cc1O
PFF0160c | enzyme activity | inhibitor |  |  | > 10 | COCCOc1nc2nc(C)cc(Nc3ccc(Cl)cc3)n2n1
Sodium channel protein type 9 subunit alpha (SCN9A, Homo sapiens, UniProt Q15858) | ion current | inhibitor |  |  | > 10 | O=C(Nc1ccn(Cc2ccc(O)cc2C(F)(F)F)n1)c1c(F)cccc1F
PPO3 | enzyme activity | inhibitor |  |  | 20.2 | Cc1ccc(C(C)C)cc1NC(=O)COC(=O)c1cc(O)cc(O)c1
PDE5A | enzyme activity | inhibitor | FP |  | 0.15 | CCN1C(=O)[C@@H]2Cc3c([nH]c4ccccc34)[C@@H](c3cccnc3)N2C1=O
ARAF | enzyme activity | inhibitor |  | lysate | > 10 | CN(C)CCOc1ccc(-c2nc(-c3ccncc3)c(-c3ccc4c(c3)CC/C4=N\O)[nH]2)cc1
PPO3 | enzyme activity | inhibitor | absorbance |  | 24.7 | Nc1nc(N)c(N=Nc2ccccc2[N+](=O)[O-])c(Cl)n1
AURKB | enzyme activity | inhibitor | mobility shift |  | 0.033 | Cc1cnc(Nc2ccc(N3CCN(C)CC3)cc2)nc1Nc1cccc(S(=O)(=O)NC(C)(C)C)c1
KDM1A | enzyme activity | inhibitor | fluorescence |  | 0.074 | C#CCSc1nc(Sc2nnnn2-c2ccccc2)c2nnn(Cc3cccc(Cl)c3)c2n1
PDE5A | enzyme activity | inhibitor | FP |  | 13.7 | CCN1C(=O)[C@@H]2Cc3c([nH]c4ccccc34)[C@@H](c3ccc(OC)c(OC)c3)N2C1=O
Poly [ADP-ribose] polymerase 1 (PARP1, Homo sapiens, UniProt P09874) | enzyme activity | inhibitor |  |  | 1.42 | O=C(c1ccc2ccncc2c1)N1CCC2CC1CN2C(=O)c1n[nH]c(=O)c2ccccc12 (stereo not drawn)
HDAC2 | enzyme activity | inhibitor | fluorescence |  | 1.42 | CCCON(Cc1ccc(C(=O)NO)cc1)C(=O)Nc1ccccc1
PDE5A | enzyme activity | inhibitor | FP |  | 0.41 | CC(C)(C)N1C(=O)[C@H]2Cc3c([nH]c4ccccc34)[C@@H](c3cccnc3)N2C1=O
PFF0160c | enzyme activity | inhibitor |  |  | > 10 | CNCCOc1nc2nc(C)cc(Nc3cccc(Cl)c3)n2n1

target | read-out | action | method | setting | IC50 [µM] | Compound
PDE5A | enzyme activity | inhibitor | FP |  | > 10 | COC(=O)[C@H]1Cc2c([nH]c3ccccc23)[C@H](c2ccc(OC)c(OC)c2)N1C(=O)CCl
PPO3 | enzyme activity | inhibitor | absorbance |  | 43.8 | COc1ccc(N=Nc2c(N)nc(N)nc2N)cc1
AURKB | cell-free assay | inhibitor |  |  | > 10 | CC(C)(C)n1nc(-c2ccc3nc(OC4CC4)ccc3c2)c(C(N)=O)c1N
ARAF | enzyme activity | inhibitor |  |  | 0.566 | CN1CCN(c2ccc(Nc3ncc4cc(C#N)c(=O)n(C5CCCC5)c4n3)cc2)CC1
PFF0160c | enzyme activity | inhibitor |  |  | > 10 | COCCc1nc2nc(C)cc(Nc3cccc(Cl)c3)n2n1
PDE5A | enzyme activity | inhibitor | FP |  | 4.35 | CCN1CC(=O)N2[C@H](c3ccc(OC)c(OC)c3)c3[nH]c4ccccc4c3C[C@@H]2C1=O
MEP1A | enzyme activity | inhibitor |  |  | 0.464 | O=C(CCN(Cc1cccnc1)Cc1ccc2c(c1)OCO2)NO
PPO3 | enzyme activity | inhibitor |  |  | 11 | Cc1ccc(C(C)C)cc1NC(=O)COC(=O)c1ccc(O)c(O)c1
PFF0160c | enzyme activity | inhibitor |  |  | 0.98 | Cc1cc(Nc2ccc(C(F)(F)F)cc2)c2ccccc2n1
Deoxyribonuclease-1 (DNASE1, Bos taurus, UniProt P00639) | enzyme activity | inhibitor |  |  | > 100 | CC/C=C\C/C=C\C/C=C\C/C=C\C/C=C\CCCC(=O)O
KDM1A | enzyme activity | inhibitor | fluorescence |  | 1.05 | CCCSc1nc(Sc2nncs2)c2nnn(CCO)c2n1
PDE5A | enzyme activity | inhibitor |  |  | > 0.1 | CN1C(=O)c2c(nn(Cc3ccc(-c4cccc(F)n4)cc3)c2Nc2ccccc2)N2C1=N[C@@H]1CCC[C@@H]12
AURKB | enzyme activity | inhibitor |  |  | 0.0037 | Cc1cnc(-c2ccc(-c3ccc(NC(=O)Nc4c(F)cc(F)cc4F)cc3F)c3c2C(=O)NC3)[nH]1
MEP1A | enzyme activity | inhibitor |  |  | 0.474 | O=C(CCN(Cc1ccncc1)Cc1ccc2c(c1)OCO2)NO
KDM1A | enzyme activity | inhibitor | fluorescence |  | 0.847 | CCCSc1nc(Sc2nc3ccccc3s2)c2nnn(CCO)c2n1
Caspase-6 (CASP6, Homo sapiens, UniProt P55212) | enzyme activity | inhibitor |  |  | 0.0232 | CC(=O)N[C@@H](CC(=O)O)C(=O)N[C@@H](CCC(=O)O)C(=O)N[C@H](C(=O)N[C@H](C=O)CC(=O)O)C(C)C
HDAC2 | enzyme activity | inhibitor | fluorescence |  | 0.75 | CCC[C@H](NC(=O)C1CN(C)C1)c1ncc(-c2cc3ccccc3nc2OC)[nH]1
PFF0160c | enzyme activity | inhibitor |  |  | > 10 | Cc1cc(Nc2cccc(Cl)c2)n2nc(CC3CC3)nc2n1
5-hydroxytryptamine receptor 2A (HTR2A, Homo sapiens, UniProt P28223) | ligand displacement |  | radioligand |  | 3.7 | C[C@@H]1Cc2ccccc2N1C(=O)NCCCCN(C)[C@@H]1Cc2cccc3[nH]c(=O)n(c23)C1
PFF0160c | enzyme activity | inhibitor |  |  | > 10 | Cc1cc(Nc2cccc(Cl)c2)n2nc(OCCN(C)C)nc2n1
HDAC2 | enzyme activity | inhibitor |  |  | 0.2 | CC(C)C[C@H]1CC(=O)N[C@@H](C)C(=O)N[C@@H](CCCCCC(=O)O)C(=O)N[C@@H](Cc2c[nH]c3ccccc23)C(=O)N1
